Rows were chosen to be rich in hits. Some 3.7% of all compounds tested hit in one or more screens of this group.
KCNQ1 pot: potentiates or activates the human KCNQ1 potassium channel; P51787; CHO-K1 KCNQ1, thallium flux FluxOR fluorescence; stronger effect = higher value; B-score at 10 µM; actives 0.35% (n = 310,000); AID 2648;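 active = fluorescence ratio B-score, a plate-corrected score, at least three library SD, with initial intensity B-score within 5 SD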
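Test system: CHO-K1 cells stably expressing KCNQ1 / Medium: assay buffer / Also added: depolarizing K+/Tl+ stimulus, K2SO4 and Tl2SO4 each 12.5 mM in 5x stock / Incubation: 90 min dye loading and 20 min compound exposure, both at room temperature / Signal: thallium influx via FluxOR fluorescence, kinetic imaging / Evaluation: B score of baseline-normalized fluorescence ratio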
hERG rescue: hERG (human) protection from proarrhythmic block; actives 0.51% (n = 310,000); CHO-hERG, FluxOR thallium flux, dofetilide IC70 present; AID 1511; activation (rescue from dofetilide block), less the hit threshold, % at 10 µM; Q12809;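 active = activation above the mean of controls blocked by dofetilide plus 5 SD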;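 also: thallium influx through hERG after potassium depolarization seen as dye fluorescence rise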
KCNK9 block: blocks the human KCNK9 two-pore domain potassium channel | actives 1.2% (n = 310,000) | B-score at 10 µM | HEK293 KCNK9, FluxOR thallium flux fluorescence; stronger effect = lower value | Q9NPC2 | AID 488922;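 active = ratio B-score over 3 SD below the library mean, with starting fluorescence within 5 SD of its mean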;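 also: negative B-score means less thallium flux so channel inhibition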
KCNK3 inh: human KCNK3 channel inhibition, primary screen; actives 0.84% (n = 340,000); CHO-KCNK3 thallium flux, FluxOR fluorescence; stronger effect = lower value; B-score at 10 µM; AID 602410; O14649;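 active = B-score under library mean minus 4 SD, starting fluorescence ratio at most library mean plus 5 SD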;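 also: more negative B-score means stronger inhibition of thallium flux through KCNK3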
Target sequence (O14649 whole entry, looked up): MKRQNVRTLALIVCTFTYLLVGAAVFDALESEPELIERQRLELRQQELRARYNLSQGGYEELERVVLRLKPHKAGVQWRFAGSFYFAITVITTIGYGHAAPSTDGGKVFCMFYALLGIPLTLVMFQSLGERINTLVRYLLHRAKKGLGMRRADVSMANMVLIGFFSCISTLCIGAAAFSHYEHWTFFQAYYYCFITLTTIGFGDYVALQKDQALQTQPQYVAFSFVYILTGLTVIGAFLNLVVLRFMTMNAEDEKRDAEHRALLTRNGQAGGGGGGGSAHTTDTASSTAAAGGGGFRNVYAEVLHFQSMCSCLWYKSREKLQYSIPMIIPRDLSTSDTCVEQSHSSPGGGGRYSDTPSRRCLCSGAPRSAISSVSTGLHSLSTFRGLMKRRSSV
Kir21 inh: blocks the mouse Kir2.1 inward-rectifier potassium channel; HEK293-Kir2.1, FluxOR thallium flux fluorescence; stronger effect = lower value; B-score at 10 µM; actives 0.85% (n = 310,000); AID 1672;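 active = fluorescence ratio B-score at or below minus 3 SD of library scores, with starting-brightness B-score within 2 SD, cut at about -4.2 in these data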;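 also: channel flux triggered by added potassium and thallium sulfate stimulus; B-score of peak minus minimum fluorescence over baseline after thallium stimulus; more negative B-score means stronger Kir2.1 block with less thallium influx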
KCNQ1 block: inhibitors of human KCNQ1 potassium channel | P51787 | CHO-K1 KCNQ1, FluxOR thallium flux fluorescence; stronger effect = higher value | B-score at 10 µM | actives 1.3% (n = 310,000);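 active = compounds whose thallium flux B-score, printed positive for inhibition, exceeds three library SD while starting fluorescence stays within three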;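 also: channel opened by potassium depolarization with thallium stimulus after 20 min compound exposure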
KCNK9 inh conf: confirmation of human KCNK9 potassium channel inhibitors. actives 43% (n = 4,900). HEK293 KCNK9 cells, FluxOR thallium flux fluorescence. shares compounds with KCNK9 block. inhibition, % at 10 µM. AID 492992;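 active = thallium signal inhibited by more than 5 SD of the compound-free buffer control wells, on both duplicate plates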;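 also: 0% = assay buffer control wells without compound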
Kir2-1 spec: mouse Kir2.1 off-target activity of KCNK9 modulators; shares compounds with KCNK9 block; Kir2.1 cells, FluxOR thallium flux fluorescence; inhibition, % at 10 µM; actives 4% (n = 4,900);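 active = thallium signal drop more than 5 SD beyond the mean of the no-compound control wells, seen in both duplicate plates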;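 also: signal is fluorescence rise after thallium addition divided by baseline fluorescence; plate controls were assay buffer only for no effect and full block by chlorpromazine control for full effect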
HEK293 Tl ctr: second counter-screen for KCNK9 modulators: effect in non-induced cells. shares compounds with KCNK9 block. non-induced KCNK9-HEK293, FluxOR thallium flux. inhibition, % at 10 µM. actives 40% (n = 4,900);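 active = thallium signal drop beyond 5 SD of the untreated control mean, on both duplicate plates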;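 also: plate controls were buffer only IC0 wells for no effect and SID17386958 at its maximal inhibitory level for full effect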
Numbers without * were called inactive; i = inactive; . = no result given.

SMILES	KCNQ1 pot	hERG rescue	KCNK9 block	KCNK3 inh	Kir21 inh	KCNQ1 block	KCNK9 inh conf	Kir2-1 spec	HEK293 Tl ctr
c1ccc(-c2nc(-c3nccc4ccccc34)oc2-c2ccccc2)cc1	i	-9.0	i	i	0.76	i	i	i	i
CCN(CC)CCOCCn1c(C)ccc1C	.	.	.	i	.	.	.	.	.
CC(=O)Nc1ccc(C(=O)COC(=O)c2ccco2)c(F)c1	.	.	.	i	.	.	.	.	.
O=C(CCN1C(=O)CSc2ccccc21)Nc1ccc(OC(F)(F)F)cc1	.	.	.	i	.	.	.	.	.
Cc1ccsc1/C=N/N1CCN(C2c3ccccc3-c3ccccc32)CC1	i	-5.0	i	i	-2.77	i	i	i	27.0%*
COC(=O)[C@H](Cc1ccccc1)[C@@H](C)OS(N)(=O)=O	i	-5.4	i	i	-1.66	i	.	.	.
CCOC(=O)COc1ccccc1C1Nc2ccccc2C(=O)N1c1cccc(Cl)c1 (stereo unspecified)	i	-1.0	-14*	-10.5*	1.99	i	62.5%*	i	34.5%*
COc1ccc(C(=O)C2CCCN(C(=O)c3cccc(Cn4cccn4)c3)C2)cc1F (stereo unspecified)	i	-15.2	i	i	-1.16	i	i	i	i
CN(Cc1ccc(F)cc1)C(=O)c1cccc(S(=O)(=O)N2CCN(Cc3ccccc3)CC2)c1	i	-10.2	i	i	-0.01	i	.	.	.
COc1ccc(-c2oc(NC(=O)c3ccc(C)cc3)c(C#N)c2-c2ccc(OC)cc2)cc1	i	-1.1	i	i	2.45	i	.	.	.
CCC1(c2ccccc2)NC(=O)N(CC(=O)Nc2ccc(N3CCOCC3)cc2)C1=O (stereo unspecified)	.	.	.	i	.	.	.	.	.
c1ccc(CSc2ncn[nH]2)nc1	i	-9.1	i	i	-2.87	i	.	.	.
CC(C)=CCc1c(O)ccc(C2COc3c(CC=C(C)C)c(O)cc(O)c3C2=O)c1O (stereo unspecified)	i	-17.6	-23.8*	i	0.37	i	65.5%*	i	27.5%*
CN(C)/C=c1\sc2c(C#N)cc(C(=O)c3ccc(Br)cc3)n2c1=O	i	-6.8	-8.43*	i	0.19	i	35.5%*	62.5%*	77.5%*
CC(C)C[C@H](NC(=O)c1nc[nH]c1C(=O)NCC(=O)OCc1ccccc1)C(=O)OCc1ccccc1	i	-22.6	i	i	0.11	i	i	i	i
O=C(CSc1nnc2scc(-c3ccccc3)n12)c1ccc2c(c1)OCCO2	i	-6.2	i	i	-0.53	i	.	.	.
C(=C\c1ccco1)/C1=NN(c2ccccc2)C(c2ccco2)C1 (stereo unspecified)	i	-15.2	i	i	-2.07	i	.	.	.
Clc1ccc(CNc2ncnc3[nH]ncc23)cc1Cl	.	.	.	i	.	.	.	.	.
Cc1ccc(C)c(N=C2CCCN2Cc2ccccc2)c1C#N	i	-12.9	-8.9*	i	-3.18	i	i	i	36.0%*
CN(C)C(=O)C1C2NC(=S)N(c3cccc(Cl)c3)C1(C)Oc1ccc(Cl)cc12 (stereo unspecified)	i	-14.5	i	i	0.04	i	.	.	.
CC(=O)c1c(N2CCOCC2)[nH]c(-c2ccccc2)nc1=S	i	-0.9	i	i	-0.12	i	.	.	.
CC[n+]1c(/C=C/c2ccc(OC)c(OC)c2)ccc2ccccc21	i	-7.2	i	i	0	i	.	.	.
O=C(/C=C/c1ccccc1Cl)N(Cc1ccc(Cl)cc1)C1CCS(=O)(=O)C1 (stereo unspecified)	i	-3.2	-8.2*	i	0	i	55.0%*	i	35.5%*
Cc1ccc(C)c(NC(=O)c2ccc3c(c2)N(Cc2ccc(F)cc2)C(=O)CS3=O)c1 (stereo unspecified)	i	-10.0	i	i	-0.55	i	.	.	.
Cn1nc(C(F)(F)F)c(/C=N/OC(=O)c2ccccc2Cl)c1SCc1ccccc1Cl	i	-13.9	-10.2*	i	1.05	i	44.5%*	i	36.0%*
SMILES	KCNQ1 pot	hERG rescue	KCNK9 block	KCNK3 inh	Kir21 inh	KCNQ1 block	KCNK9 inh conf	Kir2-1 spec	HEK293 Tl ctr
O=C(NCC1CCCN1S(=O)(=O)c1cccs1)c1cccc([N+](=O)[O-])c1 (stereo unspecified)	i	-9.6	i	i	0.31	i	.	.	.
Cn1c(N)c(C(=O)CSc2nnc(C3CC3)n2-c2ccccc2)c(=O)n(C)c1=O	.	.	.	i	.	.	.	.	.
Cc1cccc(-c2noc(CN(C(=O)C(c3ccccc3)c3ccccc3)C(C)C)n2)c1	i	-8.9	-17.4*	-12.1*	-0.55	6*	53.5%*	i	i
COc1ccc(-c2csc(NC(=O)CSC(C)C(=O)Nc3cc(C)on3)n2)cc1OC (stereo unspecified)	.	.	.	i	.	.	.	.	.
O=C(c1cc(-c2ccc(Cl)cc2)n(-c2ccc(Cl)c(Cl)c2)n1)N1CCOCC1	i	-6.5	i	i	0.76	i	.	.	.
CNCCCOc1ccc(C)cc1Br	i	-15.2	i	i	-1.23	i	.	.	.
COC(=O)C1=C(C)N=C2SC(C#N)=C(N)N2C1c1cc(OC)c(OC)c(OC)c1 (stereo unspecified)	i	-4.7	i	i	0.39	i	.	.	.
CCOc1ccc(N(CC(=O)NCCc2ccccc2)C(=O)CCC(=O)Nc2cc(C)ccn2)cc1	i	-6.4	i	i	1.75	i	.	.	.
CCN(CC)S(=O)(=O)c1cc(OC)ccc1N=Nc1ccc(O)c2ncccc12	i	17.0*	i	i	-0.23	i	i	i	i
CCCCC(=O)Nc1cc(OC)c(NC(=S)Nc2ccc(OC)cc2)cc1OC	.	.	.	i	.	.	.	.	.
COC(=O)c1nn(-c2ccccc2)c(Cl)c1/C=N/O	i	-19.9	i	i	1.69	i	.	.	.
COC(=O)C1=C(N)Oc2cc(C)n(CC3CCCO3)c(=O)c2C1c1ccc(Cl)c(Cl)c1 (stereo unspecified)	i	-12.7	-9.05*	i	-0.46	i	35.0%*	i	52.0%*
C[C@@H](Oc1ccccc1)c1nnn(Cc2ccccc2)c1-c1c([C@@H](C)Oc2ccccc2)nnn1Cc1ccccc1	i	-7.6	-11.7*	.	0	i	i	i	35.5%*

Source: PubChem BioAssay
